Measured values published in ChEMBL document CHEMBL1137127 (Bioorg Med Chem Lett, 2004).

Legend:
[1] = biological target: Metabotropic glutamate receptor 5 (Rattus norvegicus, UniProt P31424); test: Displacement by compound of [3H]3-methoxy-5-(pyridin-2-ylethynyl)pyridine from rat cortical membranes; format: cell membranes, Membrane
Procedure, shortened: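 Native rat mGlu5 binding: rat cortical membranes, displacement of [³H]-3-methoxy-5-(pyridin-2-ylethynyl)pyridine by test compound; Ki derived.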

[2] = biological target: Metabotropic glutamate receptor 5 (Homo sapiens, UniProt P41594); test: In vitro potency against human recombinant mGlu5 receptor was determined by [Ca2+] flux assay using glutamate as agonist; format: functional
Metabotropic glutamate receptor 5 (Homo sapiens, UniProt P41594), sequence (P41594 whole entry): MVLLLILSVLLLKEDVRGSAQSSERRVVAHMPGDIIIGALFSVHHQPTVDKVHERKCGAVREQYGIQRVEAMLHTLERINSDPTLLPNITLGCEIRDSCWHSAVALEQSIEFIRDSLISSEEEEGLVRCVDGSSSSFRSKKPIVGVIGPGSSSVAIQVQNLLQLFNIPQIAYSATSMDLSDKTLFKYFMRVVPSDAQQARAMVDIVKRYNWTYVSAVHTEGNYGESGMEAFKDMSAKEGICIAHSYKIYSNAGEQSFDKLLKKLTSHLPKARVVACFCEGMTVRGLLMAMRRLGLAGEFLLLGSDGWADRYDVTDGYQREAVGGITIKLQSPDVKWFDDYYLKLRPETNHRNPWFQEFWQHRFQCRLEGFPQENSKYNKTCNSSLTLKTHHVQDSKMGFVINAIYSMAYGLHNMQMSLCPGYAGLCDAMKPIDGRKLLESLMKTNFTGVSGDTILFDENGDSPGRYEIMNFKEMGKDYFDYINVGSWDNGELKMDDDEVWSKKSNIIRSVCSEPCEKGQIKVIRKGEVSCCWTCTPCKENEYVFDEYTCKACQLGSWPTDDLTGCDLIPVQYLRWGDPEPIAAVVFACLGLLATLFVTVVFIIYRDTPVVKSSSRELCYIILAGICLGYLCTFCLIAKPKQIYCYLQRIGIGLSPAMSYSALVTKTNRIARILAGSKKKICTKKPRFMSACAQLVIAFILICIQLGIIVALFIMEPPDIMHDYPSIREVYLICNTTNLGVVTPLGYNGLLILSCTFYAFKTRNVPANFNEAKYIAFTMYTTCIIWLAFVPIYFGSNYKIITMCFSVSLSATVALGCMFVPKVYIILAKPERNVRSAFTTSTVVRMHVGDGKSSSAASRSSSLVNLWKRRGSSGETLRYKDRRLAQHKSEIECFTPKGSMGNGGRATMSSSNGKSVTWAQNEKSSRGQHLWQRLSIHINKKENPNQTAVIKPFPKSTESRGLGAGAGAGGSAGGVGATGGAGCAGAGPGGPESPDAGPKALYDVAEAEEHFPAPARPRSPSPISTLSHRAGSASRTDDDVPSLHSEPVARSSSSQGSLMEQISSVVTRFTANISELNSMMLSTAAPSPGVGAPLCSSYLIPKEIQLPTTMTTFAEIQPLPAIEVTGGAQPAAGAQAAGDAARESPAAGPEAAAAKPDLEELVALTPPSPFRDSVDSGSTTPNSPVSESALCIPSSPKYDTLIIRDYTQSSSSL
Procedure, shortened: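 Ltk cells stably expressing human recombinant mGlu5; automated assay of cytosolic Ca²⁺ changes by fura-2 fluorescence; IC50 from antagonist response. Mean with a spread value and n in parentheses.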

[3] = logD value was determined; format: physicochemical; settings: octanol/water
[4] = Plasma clearance of compound upon p.o. administration at 2 mg/kg; format: ADME, organism-based; design: dose 2 mg/kg, route oral; settings: rat, po, read-out: Clp
Procedure, shortened: (§1)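 Rat pharmacokinetics with two dosing regimens. In one, iv at 2 mg/kg with po at 10 mg/kg. In the other, iv at 1 mg/kg with po at 2 mg/kg. Bioavailability, clearance, half-life and Cmax come from plasma after each route.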

[5] = Bioavailability of compound was determined upon i.v. administration at 1 mg/kg in rat; format: ADME, organism-based; settings: in vivo, iv; procedure, shortened: as §1
[6] = Bioavailability of compound was determined upon p.o. administration at 2 mg/kg in rat; format: ADME, organism-based; settings: in vivo, po; procedure, shortened: as §1
[7] = Half-life of compound after i.v. administration; format: ADME, organism-based; settings: rat, in vivo, iv; procedure, shortened: as §1
[8] = Plasma clearance of compound upon i.v. administration at 1 mg/kg; format: ADME, organism-based; design: dose 1 mg/kg, route intravenous; settings: rat, iv, read-out: Clp; procedure, shortened: as §1
[9] = Maximum plasma concentration of compound after p.o. administration; format: ADME, organism-based; design: route oral; settings: rat, po; procedure, shortened: as §1
[10] = Plasma clearance of compound upon p.o. administration at 10 mg/kg; format: ADME, organism-based; design: dose 10 mg/kg, route oral; settings: rat, po, read-out: Clp; procedure, shortened: as §1
[11] = Bioavailability in rat (dose 10 mg/kg p.o.); format: ADME, organism-based; settings: in vivo, po; procedure, shortened: as §1
[12] = Bioavailability in rat (dose 2 mg/kg i.v.); format: ADME, organism-based; settings: in vivo, iv; procedure, shortened: as §1
[13] = Plasma clearance of compound upon i.v. administration at 2 mg/kg; format: ADME, organism-based; design: dose 2 mg/kg, route intravenous; settings: rat, iv, read-out: Clp; procedure, shortened: as §1

Metabotropic glutamate receptor 5 (Rattus norvegicus, UniProt P31424), sequence (P31424 whole entry): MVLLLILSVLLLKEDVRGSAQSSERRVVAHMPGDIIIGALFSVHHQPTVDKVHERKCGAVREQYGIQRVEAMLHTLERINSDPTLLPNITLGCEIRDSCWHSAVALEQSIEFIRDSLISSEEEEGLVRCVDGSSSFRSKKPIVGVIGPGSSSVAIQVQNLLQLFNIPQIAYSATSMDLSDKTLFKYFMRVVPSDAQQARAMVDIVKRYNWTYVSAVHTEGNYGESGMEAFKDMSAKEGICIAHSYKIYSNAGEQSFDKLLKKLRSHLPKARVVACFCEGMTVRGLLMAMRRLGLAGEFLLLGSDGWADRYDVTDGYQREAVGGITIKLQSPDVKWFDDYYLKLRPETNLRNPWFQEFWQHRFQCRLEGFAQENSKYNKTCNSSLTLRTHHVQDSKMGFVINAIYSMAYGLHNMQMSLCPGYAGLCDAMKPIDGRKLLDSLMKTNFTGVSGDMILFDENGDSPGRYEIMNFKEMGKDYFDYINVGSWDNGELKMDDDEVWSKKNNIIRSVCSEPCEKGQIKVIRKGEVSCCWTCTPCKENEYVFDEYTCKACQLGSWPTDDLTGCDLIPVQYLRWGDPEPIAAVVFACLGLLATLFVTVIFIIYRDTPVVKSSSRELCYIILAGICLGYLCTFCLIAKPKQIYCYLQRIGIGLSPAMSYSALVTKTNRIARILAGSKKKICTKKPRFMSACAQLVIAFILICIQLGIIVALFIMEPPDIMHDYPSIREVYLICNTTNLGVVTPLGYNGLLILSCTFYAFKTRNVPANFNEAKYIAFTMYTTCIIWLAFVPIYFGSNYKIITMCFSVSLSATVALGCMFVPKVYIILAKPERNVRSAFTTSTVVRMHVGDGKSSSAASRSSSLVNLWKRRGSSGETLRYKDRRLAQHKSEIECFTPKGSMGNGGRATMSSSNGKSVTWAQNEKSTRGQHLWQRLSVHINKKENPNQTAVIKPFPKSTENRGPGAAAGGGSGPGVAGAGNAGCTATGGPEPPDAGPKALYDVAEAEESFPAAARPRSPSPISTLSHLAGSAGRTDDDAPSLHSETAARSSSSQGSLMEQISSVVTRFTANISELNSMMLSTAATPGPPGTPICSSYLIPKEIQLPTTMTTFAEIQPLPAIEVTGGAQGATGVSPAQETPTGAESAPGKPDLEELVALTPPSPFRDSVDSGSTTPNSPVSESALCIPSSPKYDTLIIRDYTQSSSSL

Row | SMILES | Ki [1] [nM] | IC50 [2] [nM] | logD [3] | other results
1 | Cc1nc(C#Cc2ccc(-c3ccncc3)nc2)cs1 | 21 | 29 | 2.9 | –
2 | Cc1nc(C#Cc2ccccc2C)cs1 | 51 | 15 | 3.8 | –
3 | Cc1nc(C#Cc2cncc(-c3ccncc3)c2)cs1 | 15 | 18 | 2.6 | –
4 | Cc1cccc(C#Cc2csc(C)n2)c1 | – | – | 3.9 | –
5 | Cc1nc(C#Cc2cncc(-c3ccccn3)c2)cs1 | 28 | 22 | 2.8 | –
6 | Cc1nc(C#Cc2ccccc2-c2ccccc2)cs1 | 145 | 423 | – | –
7 | Cc1nc(C#Cc2cncc(-c3cccnc3)c2)cs1 | 1 | 3 | 2.4 | CL/F [4]: 29 mL/min/kg; bioavailability [5]: 26%; bioavailability [6]: 26%; half-life [7]: 1.6 h; clearance [8]: 29 mL/min/kg; Cmax [9]: 800 nM
8 | Cc1nc(C#Cc2ccc(-c3ccccc3)nc2)cs1 | – | – | 3.9 | –
9 | Cc1nc(C#Cc2ccc(-c3ccccc3)cc2)cs1 | 43 | 22 | 5 | –
10 | Cc1nc(C#Cc2cncc(-c3ccccc3)c2)cs1 | 40 | 2 | 4.1 | –
11 | Cc1ccc(C#Cc2csc(C)n2)cc1 | 638 | 845 | 3.9 | –
12 | Cc1nc(C#Cc2cccnc2)cs1 | – | – | – | CL/F [10]: 28 mL/min/kg; bioavailability [11]: 16%; bioavailability [12]: 16%; clearance [13]: 28 mL/min/kg; half-life [7]: 8.3 h; Cmax [9]: 2000 nM
13 | Cc1nc(C#Cc2ccncc2)cs1 | 218 | 127 | – | –
14 | Cc1nc(C#Cc2ccc(-c3ccccn3)nc2)cs1 | 16 | 4 | 3.7 | –
15 | Cc1nc(C#Cc2cccc(-c3ccccc3)c2)cs1 | – | – | 4.1 | –
16 | Cc1nc(C#Cc2ccc(-c3cccnc3)nc2)cs1 | – | – | 3.1 | CL/F [10]: 15 mL/min/kg; bioavailability [11]: 100%; bioavailability [12]: 100%; clearance [13]: 15 mL/min/kg; half-life [7]: 0.8 h; Cmax [9]: 6500 nM
17 | Cc1nc(C#Cc2ccccc2)cs1 | 9 | 4 | – | –
18 | Cc1nc(C#Cc2ccccn2)cs1 | 54 | – | – | –
